Test results as given in publication PMC3366067 (Blood Cancer Journal, 2012).

Experiments:
[1] = system: IL-6, IP-10, KC and MIP-1α; assay: Plasma cytokine/chemokine analysis in SET-2 tumor-bearing mice; format: in vivo, mouse
Procedure, shortened: (§1)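 Plasma came from female SCID-beige mice bearing s.c. SET-2 tumors (5 × 10^6 cells) that had been dosed orally with the test compounds in the efficacy study. It was collected on d18, 3 h post-dose. A Luminex 32-plex mouse cytokine/chemokine panel measured the analytes. Comparators were uninoculated naive mice and vehicle-treated tumor-bearing mice.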

pSTAT5 in SET-2 tumors = assay: pSTAT5 levels in SET-2 tumors after chronic treatment; format: in vivo, mouse; settings: end of study
Procedure, shortened: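 SET-2 s.c. tumors came from female SCID-beige mice dosed orally d0–d18. They were excised on the last treatment day, 3 h post-dose, and lysed. pSTAT5 was measured by western blot and compared with vehicle-treated animals.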

[2] = Toxicokinetic studies in mice, single agent; format: in vivo; settings: data not shown
MCP-1 = assay: Plasma cytokine/chemokine analysis in SET-2 tumor-bearing mice; format: in vivo, mouse; settings: d18
Procedure, shortened: as §1

[3] = Pharmacokinetic analysis of pracinostat and pacritinib in plasma; format: in vivo, mouse; settings: d14 vs d1
SET-2 xenografts = assay: Subcutaneous SET-2 model of megakaryoblastic leukemia; format: in vivo, mouse; settings: d18
Procedure, shortened: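 Female SCID-beige mice (9 weeks; n=12 per group) were implanted s.c. with 5 × 10^6 SET-2 cells in Matrigel. From d33 post-implantation, they were dosed orally for 19 days (d0–d18), with separate doses at least 8 h apart. Tumor volume was measured by caliper as (w²×l)/2, and tumors were weighed at the end. Synergy was assessed by Clarke's CI, with <0 counted as synergy. Statistics used ANOVA/Dunnett.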

MOLM-13 s.c. xenografts = assay: Subcutaneous MOLM-13 xenograft model; format: in vivo, mouse; settings: for reduction in tumor weight: d7
Procedure, shortened: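 Female SCID mice (n=12 per group) were given 5 × 10^6 MOLM-13 cells s.c. with Matrigel. Treatment started on d11 and ran 8 days, all oral: 50 mg/kg pacritinib daily in the evenings and 75 mg/kg pracinostat every other day. On the last day, tumors were excised and weighed. Metastases to lungs, breast fat-pad and lymph nodes were counted. Statistics used ANOVA/Dunnett.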

[4] = system: pFLT3, FLT3 in MOLM-13 tumors; assay: Western blot analysis of MOLM-13 tumors; format: in vivo, mouse; settings: chronic treatment with pacritinib alone, d7
[5] = system: panel of 11 AML cell lines; assay: Cell proliferation assay; format: cell-based; settings: Homo sapiens, 48 h, read-out: IC50 on cell proliferation
Procedure, shortened: (§2)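 Cells were seeded at a predetermined optimal density in log phase and rested 2 h before treatment. They were then exposed for 48 h to test compound in 9 serial-dilution steps from 10 μM to 1.5 nM, with 0.1% solvent. Viability was read by CellTiter-Glo luminescence. At least three independent experiments were run in triplicate, and IC50 came from curve fitting.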

HL-60 = assay: Cell proliferation assay and in vitro synergy; format: cell-based; settings: Homo sapiens, HL-60, 48 h, read-out: IC50 on cell proliferation
Procedure, shortened: as §2

[6] = system: pFLT3 (Y591) in MOLM-13 cells (FLT3-ITD); assay: Western blot of FLT3 signaling; format: cell-based, human; settings: 500 nM, 24 h
Procedure, shortened: (§3)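 Cells were treated with test compound at graded concentrations for 24 h, then lysed. Western blots loaded 50 μg total lysate for pFLT3 (Y591) and FLT3, and 25 μg for the other proteins. Other antibodies were pSTAT5 (Y694) and STAT5. FLT3-ITD lines were compared with wt-FLT3 RS4;11 cells.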

[7] = system: pJAK2, JAK2, pSTAT5 and STAT5 in JAK2 wt 32D cells; assay: Western blot of JAK-STAT signaling; format: cell-based, murine; settings: 125–500 nM for 24 h
Procedure, shortened: (§4)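 Cells were treated with test compound at 125–500 nM for 24 h, then lysed. Western blots of 25 μg total lysate were probed for pJAK2 (Y1007/1008), JAK2, pSTAT5 (Y694) and STAT5. JAK2V617F lines were compared with JAK2 wt lines.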

[8] = system: HL-60 cells engrafted orthotopically; assay: Orthotopic AML model; format: in vivo, mouse
Procedure, shortened: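 Female SCID mice (n=6 per group) received 1 × 10^7 HL-60 cells i.v. in 100 μl serum-free medium. From d30, once disease was established, they were dosed with 125 mg/kg test compound thrice weekly by oral gavage at 10 ml/kg. Paralysis symptoms were scored. Blood counts were taken from tail blood with a hematology analyzer and compared with age-matched uninoculated SCID mice. Statistics used ANOVA/Bonferroni.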

HEL92.1.7 xenografts = assay: Subcutaneous HEL92.1.7 xenograft model; format: in vivo, mouse; settings: HEL92.1.7 model, 75 or 125 mg/kg every other day for 17 days
Procedure, shortened: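 Female BALB/c nude mice (8–10 weeks; n=5 per group) were implanted s.c. in the right flank with 5 × 10^6 HEL92.1.7 cells in serum-free medium mixed 1:1 with Matrigel. From d18, they were dosed by oral gavage (10 ml/kg) at 75 or 125 mg/kg every other day for 17 days. Tumor volume was measured by caliper as (w²×l)/2.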

MV4-11 xenografts = assay: Subcutaneous MV4-11 xenograft model; format: in vivo, mouse
Procedure, shortened: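 Female BALB/c nude mice (8–10 weeks; n=10 per group) were implanted s.c. in the right flank with 1 × 10^7 MV4-11 cells in serum-free medium mixed 1:1 with Matrigel. From d9, they received 25 or 50 mg/kg per day by oral gavage (10 ml/kg) for 21 days. Tumor volume was measured by caliper as (w²×l)/2. Statistics used ANOVA/Bonferroni.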

[9] = system: pFLT3, FLT3 and pSTAT5 in RS4;11 cells (wt FLT3); assay: Western blot of FLT3 signaling; format: cell-based, human; settings: RS4;11, 24 h, compared with FLT3-ITD cell lines
Procedure, shortened: as §3

[10] = system: pFLT3 (Y591) in MV4-11 cells (FLT3-ITD); assay: Western blot of FLT3 signaling; format: cell-based, human; settings: 500 nM, 24 h
Procedure, shortened: as §3

[11] = system: pJAK2, JAK2, pSTAT5 and STAT5 in JAK2^V617F mutant cells (HEL92.1.7 and SET-2); assay: Western blot of JAK-STAT signaling; format: cell-based, human; settings: 125–500 nM for 24 h
Procedure, shortened: as §4

[12] = system: pJAK2, JAK2, pSTAT5 and STAT5 in JAK2 wt KARPAS 1106-P cells; assay: Western blot of JAK-STAT signaling; format: cell-based; settings: data not shown
Procedure, shortened: as §4

[13] = pacritinib 150 mg/kg twice daily

SMILES: C1=C/COCc2cc(ccc2OCCN2CCCC2)Nc2nccc(n2)-c2cccc(c2)COC/1 [pacritinib]
- plasma IL-6, IP-10, KC and MIP-1α ([1]; single-agent pacritinib): normalization
- decrease of pSTAT5 levels in tumors (pSTAT5 in SET-2 tumors; pacritinib 150 mg/kg twice daily, 3 h post dose): about 50%
- increase in exposure following repeated dosing [2]: two-fold
- reduction of plasma MCP-1 levels (MCP-1; pacritinib single agent): 10%
- increase in AUC after chronic dosing in combination ([3]; pacritinib): approximately four-fold
- increase in Cmax after chronic dosing in combination ([3]; pacritinib): approximately two-fold
- TGI (tumor volume) (SET-2 xenografts; [13]): 61%
- TGI on the basis of tumor weight (SET-2 xenografts; [13]): 47%
- reduction in tumor weight (MOLM-13 s.c. xenografts; pacritinib 50 mg/kg daily): 14.7%
- reduction of metastatic incidences (MOLM-13 s.c. xenografts; single-agent pacritinib): 60%
- total levels of FLT3 in tumors [4]: increased expression total levels of FLT3 significantly

SMILES: CCCCc1nc2cc(/C=C/C(=O)NO)ccc2n1CCN(CC)CC [pracinostat]
- IC50 [5]: 70 to 560 nM
- IC50 (HL-60): 70 nM
- pFLT3 (Y591) level [6]: near-total ablation
- pJAK2, JAK2, pSTAT5 and STAT5 protein levels [7]: remained unaffected
- plasma IL-6, IP-10, KC and MIP-1α ([1]; single-agent pracinostat): normalization
- pSTAT5 levels in tumors compared with vehicle treated animals (pSTAT5 in SET-2 tumors; pracinostat 75 mg/kg every other day): increased pSTAT5 levels
- numbers of platelets ([8]; 125 mg/kg thrice weekly): without significantly reducing
- delay of the disease onset ([8]; 125 mg/kg thrice weekly from d30): 17 days
- blood counts (white blood counts, lymphocyte counts) ([8]; 125 mg/kg thrice weekly, d15 of the study): normalizing blood counts to the levels of disease-free mice
- reduction of death caused by progressive AML ([8]; 125 mg/kg thrice weekly, study d24): 50%
- maximum body weight loss (HEL92.1.7 xenografts): 4.7%
- Complete tumor regression at the end of the treatment (MV4-11 xenografts; 50 mg/kg per day for 21 days): 6 out of 10
- maximum body weight loss (MV4-11 xenografts; MV4-11 model, 25 or 50 mg/kg per day for 21 days): 7%
- reduction of plasma MCP-1 levels (MCP-1; pracinostat single agent): 40%
- levels of pFLT3 and FLT3, and pSTAT5 [9]: reduced, but to a lesser extent
- pharmacokinetic parameters after 14 days of co-administration with pacritinib ([3]; pracinostat): similar
- TGI on the basis of tumor weight (SET-2 xenografts; pracinostat 75 mg/kg q.o.d): 42.5%
- reduction in tumor weight (MOLM-13 s.c. xenografts; pracinostat 75 mg/kg q.o.d): 19.2%
- reduction of metastatic incidences (MOLM-13 s.c. xenografts; single-agent pracinostat): 50%
- pFLT3 (Y591) level [10]: near-total ablation
- pJAK2 (Y1007/08) and pSTAT5 (Y694) levels, total JAK2 and STAT5 protein [11]: decreased
- pJAK2, JAK2, pSTAT5 and STAT5 protein levels [12]: remained unaffected
